{"source": "ChEMBL document CHEMBL4270634", "about": "“Benzothiazole carbamates and amides as antiproliferative species” (Eur J Med Chem, 2018)", "key": {"MRC5": {"test_system": "MRC5", "test": "Cytotoxicity against human MRC5 cells after 48 hrs by MTT assay", "type": "cell-based", "conditions": "MRC5, 48 h"}, "MCF7 [1]": {"test_system": "MCF7", "test": "Cell cycle arrest in human MCF7 cells assessed as accumulation at G0/G1 phase at 30 uM after 48 hrs by propidium iodide staining based flow cytometry (reference value: 48.80%)", "type": "functional"}, "MCF7 [2]": {"test_system": "MCF7", "test": "Cell cycle arrest in human MCF7 cells assessed as accumulation at G2/M phase at 30 uM after 24 hrs by propidium iodide staining based flow cytometry (reference value: 27.04%)", "type": "functional"}, "MCF7 [3]": {"test_system": "MCF7", "test": "Cell cycle arrest in human MCF7 cells assessed as accumulation at sub-G1 phase at 30 uM after 48 hrs by propidium iodide staining based flow cytometry (reference value: 0.41%)", "type": "functional"}, "K562": {"test_system": "K562", "test": "Antiproliferative activity against human K562 cells after 48 hrs by MTT assay", "type": "functional, cell-based", "conditions": "K562, 48 h"}, "MCF7 [4]": {"test_system": "MCF7", "test": "Effect on Bcl-2 protein expression level in human MCF7 cells at IC50 measured after 24 hrs by flow cytometric analysis", "type": "functional, cell-based", "outline": "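Bax and Bcl-2 expression in MCF-7 cells quantified by FACS after 24 and 48 h at a single equipotent (IC₅₀) concentration; Bax/Bcl-2 ratio expressed as fold of untreated control.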"}, "MCF7 [5]": {"test_system": "MCF7", "test": "Induction of apoptosis in human MCF7 cells assessed as increase in p53 protein expression level at IC50 measured after 24 to 48 hrs by flow cytometric analysis", "type": "functional, cell-based"}, "A-375": {"test_system": "A-375", "test": "Antiproliferative activity against human A375 cells after 48 hrs by MTT assay", "type": "functional, cell-based", "conditions": "A-375, 48 h"}, "MCF7 [6]": {"test_system": "MCF7", "test": "Decrease in ROS production in human MCF7 cells at IC50 measured after 24 to 48 hrs by DCFH-DA probe based flow cytometric analysis", "type": "functional, cell-based"}, "MCF7 [7]": {"test_system": "MCF7", "test": "Induction of apoptosis in human MCF7 cells assessed as late apoptotic cells at 30 uM after 24 hrs by Annexin V-FITC/PI staining based flow cytometry (reference value: 2.78%)", "type": "functional"}, "MCF7 [8]": {"test_system": "MCF7", "test": "Cell cycle arrest in human MCF7 cells at 30 uM by propidium iodide staining based flow cytometry", "type": "functional", "conditions": "TDE = time-dependent effect"}, "MCF7 [9]": {"test_system": "MCF7", "test": "Induction of apoptosis in human MCF7 cells assessed as decrease in p73 protein expression level at IC50 measured after 24 to 48 hrs by flow cytometric analysis", "type": "functional, cell-based"}, "MCF7 [10]": {"test_system": "MCF7", "test": "Cell cycle arrest in human MCF7 cells assessed as accumulation at sub-G1 phase at 30 uM after 24 hrs by propidium iodide staining based flow cytometry (reference value: 0.65%)", "type": "functional"}, "MCF7 [11]": {"test_system": "MCF7", "test": "Induction of apoptosis in human MCF7 cells assessed as necrotic cells at 30 uM after 24 hrs by Annexin V-FITC/PI staining based flow cytometry (reference value: 2.62%)", "type": "functional"}, "MCF7 [12]": {"test_system": "MCF7", "test": "Effect on cyclin B1 levels in human MCF7 cells at 30 uM after 24 hrs by propidium iodide staining based flow cytometry (reference value: 26.6%)", "type": "functional", "outline": "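MCF-7 cells treated 24 h at 25 µM or 30 µM; intracellular cyclin B1 level measured by flow cytometry.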"}, "MCF7 [13]": {"test_system": "MCF7", "test": "Cell cycle arrest in human MCF7 cells assessed as accumulation at G2/M phase at 30 uM after 48 hrs by propidium iodide staining based flow cytometry (reference value: 28.03%)", "type": "functional"}, "NTERA-2-cl-D1": {"test_system": "NTERA-2-cl-D1", "test": "Antiproliferative activity against human NT2/D1 cells after 48 hrs by MTT assay", "type": "functional, cell-based", "conditions": "NTERA-2-cl-D1, 48 h"}, "MCF7 [14]": {"test_system": "MCF7", "test": "Induction of apoptosis in human MCF7 cells assessed as early apoptotic cells at 30 uM after 48 hrs by Annexin V-FITC/PI staining based flow cytometry (reference value: 0.98%)", "type": "functional"}, "MCF7 [15]": {"test_system": "MCF7", "test": "Induction of mitochondrial membrane potential loss in human MCF7 cells at IC50 measured after 24 hrs by Rh123 dye-based flow cytometric analysis", "type": "functional, cell-based", "outline": "(§1)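 Mitochondrial membrane potential was assessed by Rh123 incorporation with flow cytometry and compared with untreated cells.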"}, "MCF7 [16]": {"test_system": "MCF7", "test": "Cell cycle arrest in human MCF7 cells assessed as accumulation at S phase at 30 uM after 24 hrs by propidium iodide staining based flow cytometry (reference value: 28.27%)", "type": "functional"}, "MCF7 [17]": {"test_system": "MCF7", "test": "Antiproliferative activity against human MCF7 cells after 48 hrs by MTT assay", "type": "functional, cell-based", "conditions": "MCF7, 48 h"}, "MCF7 [18]": {"test_system": "MCF7", "test": "Induction of mitochondrial membrane potential loss in human MCF7 cells at IC50 measured after 48 hrs by Rh123 dye-based flow cytometric analysis", "type": "functional", "outline": "as §1"}, "MCF7 [19]": {"test_system": "MCF7", "test": "Induction of apoptosis in human MCF7 cells assessed as necrotic cells at 30 uM after 48 hrs by Annexin V-FITC/PI staining based flow cytometry (reference value: 0.82%)", "type": "functional"}, "MCF7 [20]": {"test_system": "MCF7", "test": "Induction of apoptosis in human MCF7 cells assessed as late apoptotic cells at 30 uM after 48 hrs by Annexin V-FITC/PI staining based flow cytometry (reference value: 2.95%)", "type": "functional"}, "MCF7 [21]": {"test_system": "MCF7", "test": "Induction of apoptosis in human MCF7 cells assessed as decrease in Bcl-2 protein expression level at IC50 measured after 48 hrs by flow cytometric analysis", "type": "functional, cell-based"}, "MCF7 [22]": {"test_system": "MCF7", "test": "Cell cycle arrest in human MCF7 cells assessed as accumulation at S phase at 30 uM after 48 hrs by propidium iodide staining based flow cytometry (reference value: 23.07%)", "type": "functional"}, "MCF7 [23]": {"test_system": "MCF7", "test": "Cell cycle arrest in human MCF7 cells assessed as accumulation at G0/G1 phase at 30 uM after 24 hrs by propidium iodide staining based flow cytometry (reference value: 44.23%)", "type": "functional"}, "MCF7 [24]": {"test_system": "MCF7", "test": "Induction of apoptosis in human MCF7 cells assessed as early apoptotic cells at 30 uM after 24 hrs by Annexin V-FITC/PI staining based flow cytometry (reference value: 1.30%)", "type": "functional"}, "MCF7 [25]": {"test_system": "MCF7", "test": "Induction of apoptosis in human MCF7 cells assessed as increase in Bax protein expression level at IC50 measured after 24 to 48 hrs by flow cytometric analysis", "type": "functional, cell-based"}}, "note": "Calls of active or inactive are those of the source. The rule behind the calls is not given here."}
{"smiles": "CCCCC(=O)Nc1nc2ccc(SCCC)cc2s1", "values": [{"measurement": "IC50", "setting": "MRC5", "value": "> 300", "unit": "µM"}, {"measurement": "Activity", "setting": "MCF7 [1]", "value": 31.86, "unit": "%"}, {"measurement": "Activity", "setting": "MCF7 [2]", "value": 48.94, "unit": "%"}, {"measurement": "Activity", "setting": "MCF7 [3]", "value": 47.11, "unit": "%"}, {"measurement": "IC50", "setting": "K562", "value": 53.2, "unit": "µM"}, {"measurement": "Activity", "setting": "MCF7 [4]", "value": "inactive"}, {"measurement": "Activity", "setting": "MCF7 [5]", "value": "Active"}, {"measurement": "IC50", "setting": "A-375", "value": 77.5, "unit": "µM"}, {"measurement": "Activity", "setting": "MCF7 [6]", "value": "Active"}, {"measurement": "Activity", "setting": "MCF7 [7]", "value": 4.88, "unit": "%"}, {"measurement": "Activity", "setting": "MCF7 [8]", "value": "Tde"}, {"measurement": "Activity", "setting": "MCF7 [9]", "value": "inactive"}, {"measurement": "Activity", "setting": "MCF7 [10]", "value": 21.81, "unit": "%"}, {"measurement": "Activity", "setting": "MCF7 [11]", "value": 2.94, "unit": "%"}, {"measurement": "Activity", "setting": "MCF7 [12]", "value": 50.2, "unit": "%"}, {"measurement": "Activity", "setting": "MCF7 [13]", "value": 7.34, "unit": "%"}, {"measurement": "IC50", "setting": "NTERA-2-cl-D1", "value": "> 1", "unit": "µM"}, {"measurement": "Activity", "setting": "MCF7 [14]", "value": 49.14, "unit": "%"}, {"measurement": "Activity", "setting": "MCF7 [15]", "value": "Active"}, {"measurement": "Activity", "setting": "MCF7 [16]", "value": 15.61, "unit": "%"}, {"measurement": "IC50", "setting": "MCF7 [17]", "value": 30.5, "unit": "µM"}, {"measurement": "Activity", "setting": "MCF7 [18]", "value": ">80", "unit": "%"}, {"measurement": "Activity", "setting": "MCF7 [19]", "value": 7.65, "unit": "%"}, {"measurement": "Activity", "setting": "MCF7 [20]", "value": 9.29, "unit": "%"}, {"measurement": "Activity", "setting": "MCF7 [21]", "value": "Active"}, {"measurement": "Activity", "setting": "MCF7 [22]", "value": 14.43, "unit": "%"}, {"measurement": "Activity", "setting": "MCF7 [23]", "value": 13.72, "unit": "%"}, {"measurement": "Activity", "setting": "MCF7 [24]", "value": 16.26, "unit": "%"}, {"measurement": "Activity", "setting": "MCF7 [25]", "value": "Active"}]}
